Compound activity: PubChem BioAssay, several laboratories
MIN6 prolif: MIN6 beta-cell proliferation induction. MIN6 cells proliferation, ATPlite luminescence, 48 h; cells starved in 0.2% serum; 100% = growth in 10% serum. proliferation, % at 10 µM. 330,000 compounds, 0.29% hits. AID 2380;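 active means compounds whose signal lies at least 3.5 SD above the mean of all wells on their plate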
ANO1 activ: activates or potentiates the mouse TMEM16A chloride channel. B-score at 10 µM. Q8BHY3. HEK293 TMEM16A/YFP-H148Q/I152L, iodide quench fluorescence; stronger effect = lower value. 340,000 compounds, 0.3% hits;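 active means fluorescence-ratio B-score plate-corrected deviation score at least 3 library SD below zero, with starting fluorescence score within 5 deviations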;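 further: channel opened by trigger with iodide after compound preincubation; score built on the fluorescence ratio of max minus min over baseline; more negative score means more quench and so TMEM16A activation or potentiation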
Target sequence (Q8BHY3 whole entry, looked up): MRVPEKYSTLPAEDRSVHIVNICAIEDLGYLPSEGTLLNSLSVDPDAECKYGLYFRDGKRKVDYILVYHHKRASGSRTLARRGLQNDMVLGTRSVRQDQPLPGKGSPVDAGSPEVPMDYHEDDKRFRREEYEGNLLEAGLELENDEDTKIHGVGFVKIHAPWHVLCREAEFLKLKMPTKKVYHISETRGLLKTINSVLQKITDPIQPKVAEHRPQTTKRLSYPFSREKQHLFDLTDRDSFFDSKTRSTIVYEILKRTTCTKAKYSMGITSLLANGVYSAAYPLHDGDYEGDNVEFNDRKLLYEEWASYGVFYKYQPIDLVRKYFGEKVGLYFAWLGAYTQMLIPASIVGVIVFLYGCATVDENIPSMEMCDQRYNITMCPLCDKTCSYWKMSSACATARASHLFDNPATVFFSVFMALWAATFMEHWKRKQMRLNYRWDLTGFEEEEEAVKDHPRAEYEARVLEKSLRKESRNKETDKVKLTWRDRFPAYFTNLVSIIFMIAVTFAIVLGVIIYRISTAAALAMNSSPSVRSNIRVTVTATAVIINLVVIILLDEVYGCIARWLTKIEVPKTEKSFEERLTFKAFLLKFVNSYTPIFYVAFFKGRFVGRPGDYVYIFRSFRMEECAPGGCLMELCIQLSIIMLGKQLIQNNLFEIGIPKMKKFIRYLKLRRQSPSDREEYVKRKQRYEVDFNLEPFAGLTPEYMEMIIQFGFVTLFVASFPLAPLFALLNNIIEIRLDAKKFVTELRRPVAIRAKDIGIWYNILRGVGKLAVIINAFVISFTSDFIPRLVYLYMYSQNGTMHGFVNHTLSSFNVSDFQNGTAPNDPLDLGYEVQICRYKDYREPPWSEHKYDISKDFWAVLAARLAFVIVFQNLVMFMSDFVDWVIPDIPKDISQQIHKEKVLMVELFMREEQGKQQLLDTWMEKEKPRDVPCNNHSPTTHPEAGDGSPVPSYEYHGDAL
TMEM16A inh: blocks the mouse calcium-activated chloride channel TMEM16A; HEK293 TMEM16A/YFP iodide influx fluorescence, ionomycin; AID 588511; 310,000 compounds, 1.2% hits; normalized B-score (activity score, 25-100; higher = stronger inhibition) at 10 µM;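 active means ratio plate-corrected score three or more library SD toward inhibition, starting fluorescence score within five deviations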;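 further: score derived from kinetic fluorescence span divided by baseline fluorescence per well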
MC4R antagonist: antagonists of human melanocortin 4 receptor (MC4R). MC4R-expressing cells, MTII-stimulated cAMP, LANCE TR-FRET. inhibition, % at 6.5 µM. P32245. AID 540295. 360,000 compounds, 0.48% hits;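 active means inhibition above its plate's cutoff, the mean of tested wells on that plate plus 3 SD, cut at about 29% in these data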
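System: U2OS cells stably expressing human melanocortin 4 receptor (MC4R). Reagent: Melanotan II challenge after compound preincubation. Doses: 6.5 µM. Times: 30-min compound, 1-h challenge, 1-h detection, room temperature. Measured by: TR-FRET with Eu-cAMP and labeled anti-cAMP, 671 nm. Replicates: singlicate.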
HTR2A ag: activates the mouse 5-HT2A serotonin receptor | P35363 | CHO-K1 mHTR2A beta-arrestin complementation, luminescence; percent of 30 µM serotonin response | activation, % at 7.6 µM | 360,000 compounds, 0.66% hits;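 active means activation above a run cutoff, the mean activation of all tested compounds plus 3 SD, cut at about 14% in these data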
MC4R barr agon: activates human MC4R beta-arrestin recruitment. P32245. U2OS MC4R beta-arrestin complementation, luminescence; percent of melanotan II response, DMSO zero. activation, % at 8.9 µM. 360,000 compounds, 0.98% hits. AID 540308;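 active means activation above a per-plate cutoff, the mean activation of sample wells on that plate plus 3 SD, cut at about 8% in these data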
Large screens that a line does not name were inactive. Hits are enriched below; roughly 3.4% of the tested compounds scored in any of these assays.

COCCn1c(SCC(=O)NCCCN2CCCC2=O)nc2sc3c(c2c1=O)CCCC3	none (no result: MIN6 prolif, TMEM16A inh)
O=C(Nc1cccc(Cl)c1)c1csc([C@H]2C[C@H](O)[C@@H](CO)O2)n1	none (no result: MIN6 prolif, ANO1 activ, TMEM16A inh)
COc1cccc(CN(C)C(=O)CNC(=O)c2ccc(-c3ccccc3)cc2)c1OC	TMEM16A inh 100
Cc1ccc(N2CCN(c3ccc(C)cc3)C2c2cccnc2)cc1	TMEM16A inh 25
CC(C)(C)C1=CC(=O)C(=O)C(C(C)(C)C)=C1	MC4R barr agon 24.6
Cn1nnc2cc(C(=O)NC3CC3)ccc21	ANO1 activ -29.4
O=C(/C=C/c1cccc(Cl)c1)Nc1ncccn1	none
Cc1cccc(C(=O)NCC(=O)OCCOc2ccccc2Cl)c1	none
COc1ccc(/C=N/Nc2cc(N3CCCC3)nc(N3CCCC3)n2)cc1	ANO1 activ -19
CCN1CCN(CC(=O)Nc2ccc3c(c2)OCO3)C(=O)C1=O	HTR2A ag 23.2
Cc1cc(C)n2c(SC(C)C(=O)NC3(C#N)CCCCC3)nnc2n1 (stereo unspecified)	none (no result: TMEM16A inh)
Cc1[nH]ccc2cc3nc4ccccc4c3cc12	none (no result: MIN6 prolif, ANO1 activ, TMEM16A inh)
CCCCn1c(=S)[nH]c2ccc(N3CCOCC3)cc2c1=O	none (no result: ANO1 activ, MC4R antagonist, HTR2A ag, MC4R barr agon)
Cc1cnc(C(=O)OCC(=O)N2CC(C)CC(C)C2)cn1 (stereo unspecified)	none (no result: TMEM16A inh)
O=C(NCc1ccccc1)C(=O)Nc1nc(C23CC4CC(CC(C4)C2)C3)cs1	none
CC/C(=C\c1ccc(N(C)C)cc1)c1ccncc1	none (no result: MIN6 prolif, TMEM16A inh)
N#CC(C#N)=NNc1ccc([N+](=O)[O-])cc1	TMEM16A inh 100
Cc1cccc(N2CCN(CC(=O)Nc3ccc(S(=O)(=O)N4CCOCC4)cc3)CC2)c1C	TMEM16A inh 25
Cc1ccc(O)c(Nc2c3ccccc3nc3ccccc23)c1	TMEM16A inh 25
CCOC(=O)c1c(NC(=O)c2ccc(C)cc2)sc2c1CC(C)(C)OC2	TMEM16A inh 25
COc1nc(Nc2ccc(O)cc2)nc(OC(C(F)(F)F)C(F)(F)F)n1	none
CC(C)C[C@@]12C(=O)N(c3cccc(Br)c3)C(=O)N1[C@H](c1ccc(F)cc1)[C@@H]1C(=O)N(C3CCCCC3)C(=O)[C@@H]12	ANO1 activ -7.6
CCOc1ccc(C(=O)NC(=S)Nc2ccc(N3CCCCC3)cc2)cc1[N+](=O)[O-]	MC4R barr agon 47.2
CCCCOc1ccc(/C=N/NC(=S)Nc2cccc(C)c2C)cc1	none
CC1CCCC(C)N1C(=C(Cl)Cl)C(=C1SCCS1)[N+](=O)[O-] (stereo unspecified)	ANO1 activ -15
Cc1ccc(NC(=O)CSc2nn(-c3ccccc3)c(=S)s2)cc1S(=O)(=O)N(C)C	TMEM16A inh 25
CCOc1ccc(CNCCN2CCCC2)cc1	none
N#CC(C#N)=C(Nc1ccc(F)cc1)SCc1cccc(F)c1	TMEM16A inh 25
CCc1ccc(NC(=O)CCNS(=O)(=O)c2cccc3nonc23)cc1	none
C[C@H](NC(=O)c1ccccc1Cl)C(=O)OCc1cn2cc(Cl)ccc2n1	none
CN1CCN(Cc2coc3c(Cl)cc(Cl)cc3c2=O)CC1	none
O=C(O)C1=CC[C@@H](c2ccc(Cl)cc2)N(S(=O)(=O)c2ccc(Cl)cc2)[C@H]1c1cccc(Cl)c1	TMEM16A inh 100
CCc1cc2c(N3CCN(c4ccccc4)CC3)ncnc2s1	TMEM16A inh 25
COc1ccc(OC)c(NS(=O)(=O)c2ccc3[nH]c(=O)[nH]c3c2)c1	none (no result: MIN6 prolif, ANO1 activ, TMEM16A inh)
O=c1[nH]c(=S)[nH]nc1Cc1ccc(Cl)c(Cl)c1	none
Cc1c(N2C(=O)/C(=C/c3ccc(N(C)C)cc3)N(C)C2=S)c(=O)n(-c2ccccc2)n1C	ANO1 activ -7.97 (no result: MIN6 prolif, TMEM16A inh)
COc1ccc(NC(=O)c2ccccc2SC)c(OC)c1	ANO1 activ -5.8
COc1ccccc1OCCSc1nnc(C)n1-c1ccccc1	none
COc1ccc(CC(N)c2csc(NC(=O)c3cccc(OC(F)(F)F)c3)n2)cc1 (stereo unspecified)	MC4R barr agon 8.9 (no result: MIN6 prolif, ANO1 activ, TMEM16A inh)
O=[N+]([O-])c1ccc(N2CCCC2)cc1NCc1ccccc1	ANO1 activ -6.54
CNc1c(NS(=O)(=O)c2ccc(C(C)(C)C)cc2)c(=O)oc2ccccc12	none
CN(CC(=O)Nc1cccc(F)c1)C(=O)c1cc([N+](=O)[O-])ccc1N1CCCCC1	none
OC(COc1ccc2cc(Br)ccc2c1)CN1CCCC1 (stereo unspecified)	none
O=C(NCc1ccc(F)cc1)c1cc(C2CCCCN2C(=O)c2ccccc2)on1 (stereo unspecified)	none (no result: MIN6 prolif, ANO1 activ, TMEM16A inh)
CC1CCc2nc(NC(=O)CN3CCN(Cc4ccc5c(c4)OCO5)CC3)sc2C1 (stereo unspecified)	MC4R barr agon 9.3
O=C(/C=C/c1cccc(C(F)(F)F)c1)Nc1cccc(C(F)(F)F)c1	ANO1 activ -7.2, TMEM16A inh 100
CC1(NC(=S)Nc2ccccc2)CCS(=O)(=O)C1 (stereo unspecified)	MC4R barr agon 9.1
COc1cc(/C=N/NC(N)=S)cc(Br)c1OCc1ccccc1F	MC4R barr agon 10
Cc1ccc(OCc2csc(N)n2)cc1	none
CCCCNC(=O)c1ccc(/C=C2\Oc3ccccc3N(C)C2=O)cc1	MC4R barr agon 9.2
N#Cc1ccc(C(C(=O)NC2CCCCC2)n2c(=O)c(-c3ccccc3)nc3ccccc32)cc1 (stereo unspecified)	none (no result: MIN6 prolif, ANO1 activ, TMEM16A inh, MC4R antagonist, MC4R barr agon)
CCc1ccc2nc(N(CCN(C)C)C(=O)/C=C/c3cccs3)sc2c1	none
COc1ccccc1-c1ccc(SCc2cccc(C)c2)nn1	TMEM16A inh 100
COc1ccc(CCN2CC(C(=O)OCC(=O)NC(C)c3cccc(Cl)c3)CC2=O)cc1OC (stereo unspecified)	none (no result: TMEM16A inh)
